Key:
[1] = target: T1, Neutrophil elastase (Homo sapiens, UniProt P08246); assay: In vitro inhibitory activity against human leukocyte elastase (HLE)
T1 sequence (P08246 whole entry): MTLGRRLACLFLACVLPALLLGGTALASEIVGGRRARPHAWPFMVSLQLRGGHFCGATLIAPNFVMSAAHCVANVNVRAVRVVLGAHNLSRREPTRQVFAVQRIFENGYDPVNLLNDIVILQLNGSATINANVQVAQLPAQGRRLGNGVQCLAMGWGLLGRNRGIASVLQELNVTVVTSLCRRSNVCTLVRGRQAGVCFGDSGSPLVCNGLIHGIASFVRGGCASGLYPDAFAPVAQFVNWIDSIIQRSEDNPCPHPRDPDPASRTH
Method in brief: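 HLE at 1 μg/mL mixed with inhibitor, with enzyme activity read 2 min after mixing. IC50 (μM) is the inhibitor concentration that cuts HLE activity by 50%.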

[2] = target: T2, Neutrophil elastase (Homo sapiens) (UniProt P08246); assay: Second-order rate constant for time-dependent inactivation of Human Leukocyte Elastase for 15 min
T2 sequence (whole entry): T1 sequence (P08246 whole entry)
Method in brief: (§1)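 Inactivation of HLE by inhibitor was followed over 15 min. The second-order rate constant was expressed as k_obs/[I] (M^-1 s^-1). Where inhibition was not time-dependent, Ki was instead calculated from the initial velocity.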

[3] = target: T2, Neutrophil elastase (Homo sapiens); assay: Second-order rate constant for time-dependent inactivation of HLE for 15 min; method in brief: as §1
[4] = target: T2, Neutrophil elastase (Homo sapiens)

Structure (SMILES)	IC50 [1] [nM]	k obs / 1 [2] [M⁻¹ s⁻¹]	k obs / 1 [3] [M⁻¹ s⁻¹]	k obs / 1 [4] [M⁻¹ s⁻¹]
C=CCC1=C(C(=O)OC(C)(C)C)N2C(=O)[C@H](OC)C2S(=O)(=O)C1 (stereo partly specified)	–	6100	–	–
CO[C@H]1C(=O)N2C(C(=O)OC(C)(C)C)=C(CS(=O)(=O)c3ccccc3)CS(=O)(=O)C12 (stereo partly specified)	440	–	–	–
CO[C@H]1C(=O)N2C(C(=O)OC(C)(C)C)=C(CSc3nnc(C)s3)CS(=O)(=O)C12 (stereo partly specified)	2230	–	7900	–
CO[C@H]1C(=O)N2C(C(=O)OC(C)(C)C)=C(CSc3nccn3C)CS(=O)(=O)C12 (stereo partly specified)	2330	1880	–	–
CO[C@H]1C(=O)N2C(C(=O)OC(C)(C)C)=C(CSc3nnc[nH]3)CS(=O)(=O)C12 (stereo partly specified)	2400	–	–	–
CO[C@H]1C(=O)N2C(C(=O)OC(C)(C)C)=C(COC(=O)c3ccccc3)CS(=O)(=O)C12 (stereo partly specified)	–	32500	–	–
CO[C@H]1C(=O)N2C(C(=O)OC(C)(C)C)=C(COC(N)=O)CS(=O)(=O)C12 (stereo partly specified)	–	–	10800	–
CO[C@H]1C(=O)N2C3=C(COC3=O)CS(=O)(=O)C12 (stereo partly specified)	57800	46	–	–
CO[C@H]1C(=O)N2C(C(=O)OC(C)(C)C)=C(CSc3nnnn3C)CS(=O)(=O)C12 (stereo partly specified)	1620	15000	–	–
CO[C@H]1C(=O)N2C(C(=O)OC(C)(C)C)=C(COC(=O)NCc3ccccc3)CS(=O)(=O)C12 (stereo partly specified)	–	15100	–	–

The next lines start with the values.

IC50 [1] [nM]	k obs / 1 [2] [M⁻¹ s⁻¹]	k obs / 1 [3] [M⁻¹ s⁻¹]	k obs / 1 [4] [M⁻¹ s⁻¹]	Structure (SMILES)
630	8600	–	–	CO[C@H]1C(=O)N2C(C(=O)OC(C)(C)C)=C(CSc3nc(=O)c(=O)[nH]n3C)CS(=O)(=O)C12 (stereo partly specified)
–	15800	–	–	CO[C@H]1C(=O)N2C(C(=O)OC(C)(C)C)=C(COC(=O)C(C)(C)C)CS(=O)(=O)C12 (stereo partly specified)
910	–	16800	–	CO[C@H]1C(=O)N2C(C(=O)OC(C)(C)C)=C(C[S+]([O-])c3ccccc3)CS(=O)(=O)C12 (stereo partly specified)
1820	4300	–	–	CCOC(=S)SCC1=C(C(=O)OC(C)(C)C)N2C(=O)[C@H](OC)C2S(=O)(=O)C1 (stereo partly specified)
–	–	1630	–	CO[C@H]1C(=O)N2C(C(=O)OC(C)(C)C)=C(C)CS(=O)(=O)C12 (stereo partly specified)
1000	–	–	–	COCC1=C(C(=O)OC(C)(C)C)N2C(=O)[C@H](OC)C2S(=O)(=O)C1 (stereo partly specified)
–	–	13800	–	CO[C@H]1C(=O)N2C(C(=O)OC(C)(C)C)=C(COC(=O)CCC(=O)O)CS(=O)(=O)[C@H]12
–	3500	–	–	CO[C@H]1C(=O)N2C(C(=O)OC(C)(C)C)=C(CSc3nc[nH]n3)CS(=O)(=O)C12 (stereo partly specified)
–	14900	–	–	CO[C@H]1C(=O)N2C(C(=O)OC(C)(C)C)=C(CCl)CS(=O)(=O)C12 (stereo partly specified)
–	3700	–	–	CO[C@H]1C(=O)N2C(C(=O)OC(C)(C)C)=C(CSc3nnnn3CC(=O)O)CS(=O)(=O)C12 (stereo partly specified)
130	–	63900	–	CO[C@H]1C(=O)N2C(C(=O)OC(C)(C)C)=C(COC(=O)N[C@@H](Cc3ccccc3)C(=O)O)CS(=O)(=O)C12 (stereo partly specified)
1330	–	–	12700	CO[C@H]1C(=O)N2C(C(=O)OC(C)(C)C)=C(COC(C)=O)CS(=O)(=O)C12 (stereo partly specified)

— ChEMBL document CHEMBL1124912, “Inhibition of human leukocyte elastase. 3. Synthesis and activity of 3'-substituted cephalosporins” (J Med Chem, 1990)
